What was measured:
[1] = Binding affinity to GC-rich FAM-GCGCAGATTTTCTGCGC-TAMRA DNA (unknown origin) assessed as change in melting temperature at 1 uM by FRET assay
Procedure, shortened: (§1)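 Fam/Tamra-labelled hairpins, 400 nM in 50 mM potassium cacodylate pH 7.4, annealed at 85 °C for 5 min, cooled over 5 h, then mixed 1:1 with ligand diluted from DMSO stock; ligand 1 μM, 24 h incubation. Fluorescence (excitation 450−495, emission 515−545 nm) read every 0.5 °C from 30−100 °C; Tm from first-derivative maximum of smoothed curves, ΔTm versus blank.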

WI-38 = assay: Cytotoxicity against human WI38 cells after 96 hrs by MTT assay; type: cell-based; details: WI-38, 96 h
Procedure, shortened: (§2)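 Adherent cells were grown at 37 °C in 5% CO2 in DMEM or MEM with 10% FBS, L-glutamine, nonessential amino acids and hydrocortisone, then seeded to 30–40% confluence. Compounds were dissolved in water at up to 100 μM, serially diluted tenfold and added for 96 h of continuous exposure. MTT absorbance was read at 570 nm, and IC50 was taken from dose–response analysis.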

A549 = assay: Cytotoxicity against human A549 cells after 96 hrs by MTT assay; type: functional, cell-based; details: A549, 96 h; procedure, shortened: as §2
[2] = Selectivity ratio of deltaTm for GC-rich FAM-GCGCAGATTTTCTGCGC-TAMRA DNA (unknown origin) to deltaTm for AT-rich FAM-TATAAGATTTTCTTATA-TAMRA DNA (unknown origin); procedure, shortened: as §1
[3] = Cytotoxicity against human primary CLL cells after 96 hrs by annexin V/propidium iodide staining-based FACS flow cytometric analysis; type: functional, cell-based
Procedure, shortened: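 Freshly isolated peripheral blood CLL cells at 1 × 10^6/mL were cultured in RPMI with penicillin, streptomycin and 10% FCS at 37 °C in 5% CO2. Serial dilutions of compound from DMSO stocks were added, with drug-free control cultures. Apoptosis was measured by annexin V/propidium iodide flow cytometry, in duplicate. LD50 came from sigmoidal curves of log concentration against percentage apoptosis.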

MDA-MB-231 = assay: Cytotoxicity against human MDA-MB-231 cells after 96 hrs by MTT assay; type: functional, cell-based; details: MDA-MB-231, 96 h; procedure, shortened: as §2
MCF7 = assay: Cytotoxicity against human MCF7 cells after 96 hrs by MTT assay; type: functional, cell-based; details: MCF7, 96 h; procedure, shortened: as §2
A2780 = assay: Cytotoxicity against human A2780 cells after 96 hrs by MTT assay; type: functional, cell-based; details: A2780, 96 h; procedure, shortened: as §2
A-431 = assay: Cytotoxicity against human A431 cells after 96 hrs by MTT assay; type: functional, cell-based; details: A-431, 96 h; procedure, shortened: as §2
[4] = Binding affinity to GC-rich GCGC-AGA-TTT-TCT-GCGC DNA (unknown origin) after 5 mins by HPLC-MS analysis (reference value: 12 %)
[5] = Binding affinity to AT-rich TATA-AGA-TTT-TCT-TATA DNA (unknown origin) after 5 mins by HPLC-MS analysis (reference value: 70 %)
MIA PaCa-2 = assay: Cytotoxicity against human MIAPaCa2 cells after 96 hrs by MTT assay; type: functional, cell-based; details: MIA PaCa-2, 96 h; procedure, shortened: as §2
[6] = Binding affinity to AT-rich FAM-TATAAGATTTTCTTATA-TAMRA DNA (unknown origin) assessed as change in melting temperature at 1 uM by FRET assay; procedure, shortened: as §1
[7] = Toxicity in ip dosed Swiss Webster mouse; type: organism-based; details: in vivo
Mus musculus = assay: Toxicity in Swiss Webster mouse assessed as weight loss at 400 ug/kg/day, ip; type: organism-based; details: in vivo, 0.4 mg/kg

Compound | ΔTm [1] [°C] | IC50 (WI-38) [nM] | IC50 (A549) [nM] | Ratio [2] | IC50 [3] [nM] | IC50 (MDA-MB-231) [pM] | IC50 (MCF7) [pM] | IC50 (A2780) [nM] | IC50 (A-431) [nM] | Activity [4] [%] | Activity [5] [%] | IC50 (MIA PaCa-2) [nM] | ΔTm [6] [°C] | MTD [7] [mg/kg/day] | Activity (Mus musculus)
COC(=O)c1cc(NC(=O)c2cc(NC(=O)CCCOc3cc4c(cc3OC)C(=O)N3CCC[C@H]3C=N4)cn2C)cn1C | 1.1 | 41.3 | 6.1 | 0.15 | 1.3 | 120 | 320 | 0.57 | 0.55 | 12 | 70 | 2.4 | 7.4 |  | 
CCOC(=O)c1nc(NC(=O)c2cc(-c3ccc(NC(=O)CCCOc4cc5c(cc4OC)C(=O)N4CCC[C@H]4C=N5)cc3)cn2C)cn1C | 2.8 | 1240 | 0.47 | 5.6 | 3 | 450 | 370 | 0.15 | 0.19 |  |  | 0.11 | 0.5 |  | 
COC(=O)c1cc(-c2ccc(NC(=O)CCCOc3cc4c(cc3OC)C(=O)N3CCC[C@H]3C=N4)cc2)cn1C | 3.9 | 160 | 7.5 | 13 | 6.2 | 2110 | 1910 | 1.87 | 2.31 | 67 | 3 | 1.2 | 0.3 |  | 
COC(=O)c1cc(-c2ccc(NC(=O)c3cc(NC(=O)CCCOc4cc5c(cc4OC)C(=O)N4CCC[C@H]4C=N5)cn3C)cc2)cn1C | 1.4 | 474 | 0.056 | 0.28 | 0.098 | 0.065 | 0.02 | 0.013 |  |  |  |  | 5 | 0.4 | Toxic
COC(=O)c1cc(-c2ccc(NC(=O)c3cc(-c4ccc(NC(=O)CCCOc5cc6c(cc5OC)C(=O)N5CCC[C@H]5C=N6)cc4)cn3C)cc2)cn1C | 3.6 | 159 | 0.54 | 3.6 | 4.7 | 460 | 900 | 0.56 | 2.91 |  |  | 0.35 | 0.8 |  | 
